The results in this text go back to the EternaBench riboswitch data.

One may read the apparent Kd as the concentration giving half-maximal binding under the conditions of the assay.

The data set deals with MS2 coat protein. Nature of the data set: apparent Kd, MS2 coat protein; higher = weaker binding; RNA-MaP array; tryptophan 2.4 mM where present. A digest of the protocol:
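Apparent Kd: the median of filtered binding-curve fits from single clusters. Designs were transcribed on Illumina sequencing-chip clusters by stalled E. coli RNA polymerase and titrated with SNAP-549-labelled MS2 coat protein from 0.7 or 1.5 nM, doubling to 3 µM, in 100 mM Tris-HCl pH 7.5, 80 mM KCl, 4 mM MgCl2, BSA, DTT, yeast tRNA and Tween-20. Each series ran without and then with constant ligand, and green signal was normalised to red-channel RNA signal and control-cluster median Fmax.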

The mark [1] stands for this setting: designed as: ON switch for tryptophan, no ligand.
[2] abbreviates: ligand present: tryptophan, designed as: ON switch for tryptophan.
Where [3] appears, read: designed as: OFF switch for tryptophan, no ligand.
[4] abbreviates: ligand present: tryptophan, designed as: OFF switch for tryptophan.

Regarding “GGCAAGCGAGACAUGAGGAUCACCCAUGUUCGAGGACCGGUACGGCCGCCACUCGGUGGACUCAUGGUAAAGCCGGUGAGCCAAA”, the “apparent Kd” value was determined as 34.6 nM under setting [1] and 74.3 nM under setting [2].

For the sequence “CUACAUUUGUAGAAACCGGUCACCAUUACUCGAGGACCGGUACGGCCGCCACUCGUGUCAUGUGAUACAUGAGGAUCACCCAUGU”, the “apparent Kd” value by setting is: under setting [1], 22 nM; under setting [2], 23.1 nM.

As to “AUAACAUGAGGAUCACCCAUGUAUUGGUUACGAGGACCGGUACGGCCGCCACUCGUAUUUUGGUGGUAUUUUGUAUAUAUGAUAA”, the “apparent Kd” value by setting is: under setting [1], 26.8 nM; under setting [2], 26.3 nM.

With “GGUUACUCUACGGCCGCCACUGAUUAAUUAUAAUCCUGUACAUAAACAUGAGGAUCACCCAUGUACAGGACCGGGUAGUGUAACC”, the “apparent Kd” value by setting is: under setting [1], 34.7 nM; under setting [2], 29.1 nM.

For “AUAUAUACAUGAGGAUCACCCAUGUUAUUUCGAGGACCGGUACGGCCGCCACUCGAUAGAGUAGAAGUAAAUUUUGAUUCAUGUA”, the “apparent Kd” value is, setting by setting: under setting [1], 20.6 nM; under setting [2], 18.1 nM.

As for “AUAACAUGAGGAUCACCCAUGUAUUGGUAACGAGGACCGGUACGGCCGCCACUCGAAUUUUGGUGGUAUAAUAUAUAUAUGAUUA”, the “apparent Kd” value by setting is: under setting [1], 21 nM; under setting [2], 20.6 nM.

For the sequence “AGUUUAGACACGGCCGCCACUCGUGACAGAUUUCGCAGUGGUCAACAUGAGGAUCACCCAUGUCUGAGGACCGGGUGUUGAGUUU”, the “apparent Kd” value by setting is: under setting [3], 44.1 nM; under setting [4], 259 nM.

With “GUAUAUUGAAAACAAUAUACAGUGGGUGAACGAGGACCGGUACGGCCGCCACUCGGACAUGAGGAUCACCCAUGUCCAUGUGAAA”, the “apparent Kd” value runs as follows: under setting [3], 17 nM; under setting [4], 35.2 nM.

With “AAUGUAUGGCACAUGAGGAUCACCCAUGUGCGAGGACCGGUACGGCCGCCACUCGGUCCUGGAUUCUUAUUACUAUACAUUAAUG”, the “apparent Kd” value runs as follows: under setting [3], 14.5 nM; under setting [4], 16.7 nM.

Take “GGUUACUCUACGGCCGCCACUGUAAUGUAAAGAUACCUGUACAUGACAUGAGGAUCACCCAUGUACAGGACCGGGUAGUGUAACC”: the “apparent Kd” value runs as follows: under setting [1], 237 nM; under setting [2], 48.1 nM.

As to “GGAUUAGAGGCGGCCGCCACUGGAACAUGAGGAUCACCCAUGUAGUGCAUGUAAUUAACCUCGAUCAGGACCGGGCCGAUAGUCA”, the “apparent Kd” value is, setting by setting: under setting [3], 59.9 nM; under setting [4], 103 nM.

As for “GCAACGCUGUCGGCCGCCACUUUUACAUUGGCCGUGCUGUCUCUACAUGAGGAUCACCCAUGUGGAAGGACCGGGACAGCACACU”, the “apparent Kd” value runs as follows: under setting [3], 29 nM; under setting [4], 64 nM.

On to “ACCUGCGUUUGAUAAAAUCAGACGCAGGUUCGAGGACCGGUACGGCCGCCACUCGGACAUGAGGAUCACCCAUGUUUGACAUGGG”, for which the “apparent Kd” value is, setting by setting: under setting [3], 109 nM; under setting [4], 256 nM.

Turning to “CUGUACAUCUCGGCCGCCACUGCAACAUGUACACAUGGACAUGUACAUGAGGAUCACCCAUGUGGCAGGACCGGGAGGUGUGCAG”, the “apparent Kd” value by setting is: under setting [1], 192 nM; under setting [2], 26.5 nM.

Regarding “UAUAGUACCAGACAUGAGGAUCACCCAUGUCGAGGACCGGUACGGCCGCCACUCGGCAGUUUGCGUCCUCAGGUACUCCGGGUCA”, the “apparent Kd” value turned out to be 13.9 nM under setting [3] and 16.6 nM under setting [4].

Take “UAAUGCAGGUCGGCCGCCACUACACACAUGAGGAUCACCCAUGUAGUUACUGGGUGAAGUGGCAGUAGGACCGGGACCUGCAUAA”: the “apparent Kd” value under setting [1] is 419 nM and the “apparent Kd” value under setting [2] worked out at 516 nM.

As to “AACAGUUGGUCGGCCGCCACUACAUGAGGAUCACCCAUGUAGCGCGUUCUGCUCCAGGGCUCAUCUAGGACCGGGACACGAGUGU”, the “apparent Kd” value reads like this: under setting [3], 15.1 nM; under setting [4], 16 nM.

Regarding “UACUUGCUGACGGCCGCCACUAGAACAUGAGGAUCACCCAUGUACCCGGUCCUACAUGGGAUGACUAGGACCGGGUCAGCAAGAU”, the “apparent Kd” value under setting [3] was determined as 40.9 nM and the “apparent Kd” value under setting [4] came out at 141 nM.

With “UACUUGCUGACGGCCGCCACUAGAACAUGAGGAUCACCCAUGUAUCUAGUGGCAAUCCUCAUGACUAGGACCGGGUCAGCAAGAU”, the “apparent Kd” value turned out to be 9.71 nM under setting [3] and 9.56 nM under setting [4].

Regarding “CACGAAAGAUCGGCCGCCACUCAUGUAGCUUACAUGAGGAUCACCCAUGUAUUUUCUUUCUUUUAGAGGACCGGGAUCGAGCGUG”, the “apparent Kd” value runs as follows: under setting [1], 37.4 nM; under setting [2], 19.2 nM.

In the case of “UCGUUUGAGGCGGCCGCCACUGGUCUCAUGGUCAACAUGAGGAUCACCCAUGUAUCUUUGCUAAGCAGGACCGGGCCUCGAGCGA”, the “apparent Kd” value was found to be 66.7 nM under setting [3] and 36.8 nM under setting [4].

For the sequence “CACGAAAGAUCGGCCGCCACUAUUUGAUGUGUUCUUUCACAUGAGGAUCACCCAUGUUCUUAUUAUAGGACCGGGAUUGAGCGUG”, the “apparent Kd” value was found to be 83.8 nM under setting [3] and 64.3 nM under setting [4].

On to “GGGCGCGUGGACUGGCGUGCUCCGCUCCGUCGAGGACCGGUACGGCCGCCACUCGACAUGAGGAUCACCCAUGUGUGAGCUCGCG”, for which the “apparent Kd” value stood at 152 nM under setting [3] and 474 nM under setting [4].

As for “ACAGGUACGCCUAUUAAAAUAAAACACCUACGAGGACCGGUACGGCCGCCACUCGGGUGACAUGAGGAUCACCCAUGUGGCUAAA”, the “apparent Kd” value runs as follows: under setting [1], 394 nM; under setting [2], 155 nM.

As for “UCAUAAGUACCGGUCCUCAGAUCCUCAUGACGAGGACCGGUACGGCCGCCACUCGAAACAUGAGGAUCACCCAUGUAAUAAUAUU”, the “apparent Kd” value reads like this: under setting [3], 21.3 nM; under setting [4], 19 nM.

In the case of “UGUGCAUGAGUUGUAAAAGCUCAUGGGCAUCGAGGACCGGUACGGCCGCCACUCGGCUGUACAUGAGGAUCACCCAUGUCAGGGU”, the “apparent Kd” value amounted to 302 nM under setting [1] and 567 nM under setting [2].

With “CAAAUAAGAACAAACAAAUAACGGUUUUCGCGAGGACCGGUACGGCCGCCACUCGUGUGAAAUAACACAUGAGGAUCACCCAUGU”, the “apparent Kd” value runs as follows: under setting [1], 36.1 nM; under setting [2], 20.6 nM.

Turning to “CACGAAAGAUCGGCCGCCACUAAUCUAUGUGUACUAGCACAUGAGGAUCACCCAUGUUCUUGCGUUAGGACCGGGAUUGAGCGUG”, the “apparent Kd” value reads like this: under setting [3], 22.2 nM; under setting [4], 18.8 nM.

As to “AGUCUGGACUCGGCCGCCACUCGUGAUGCUUUGGCACAUGAGGAUCACCCAUGUGGUCGGCCUUAGAGGACCGGGAGUACCAGUC”, the “apparent Kd” value is, setting by setting: under setting [1], 56.1 nM; under setting [2], 13.7 nM.

“AAUUAUCAGUCGGCCGCCACUGACACAUGAGGAUCACCCAUGUAACUUGGGUUAAAUUUACUGAACAGGACCGGGACAAAGGCUA”: the “apparent Kd” value by setting is: under setting [3], 179 nM; under setting [4], 236 nM.
